Results from PubChem BioAssay AID552 (SRMLSC, 2006).
About 10 (0.05%) of roughly 20,000 compounds were called active. Rule as the data show it: active = inhibition above about 40%; inactive = the rest. Shown is part of a subset that was picked to be rich in actives.

Test: antibacterial activity on E. coli BW25113 – strain BW25113 wild type, absorbance readout, primary screen (AID 552);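 also: bacteria exposed to compound for 20 hours at 37 °C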
Details: E. coli BW25113 growth inhibition, OD600; at 10 µM; hits give high values
Outline: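 System: bacterial strain in a whole-cell growth screen; medium: LB broth with 50 µg/mL kanamycin; detection: absorbance at 615 nm; schedule: 20 h exposure, 37 °C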

inhibition, inactive:
CCOC(=O)c1ccc(NC(=O)CSc2nnc(COc3ccccc3OC)n2C)cc1 -14.8%
CCOC(=O)C1CCN(C(=O)Cn2cc(C#N)c3ccccc32)CC1 6.78%
COC(=O)Nc1ccc(S(=O)(=O)N(C)CC(F)(F)C(F)F)cc1 -3.1%
Cn1c(=O)c2c(ncn2CC(=O)N2CCN(c3ccccc3)CC2)n(C)c1=O 0.27%
Cc1nn(CC(=O)Nc2ccc3c(c2)nc(CN2CCCCC2)n3C)c(=O)c2ccccc12 2.04%
CCOC(=O)c1c(C)oc2ccc(OCC(=O)N(CC)CC)cc12 -3.67%
CC(=O)Nc1ccc(S(=O)(=O)Nc2nc3n(n2)C(c2ccccc2)CC(=O)N3)cc1 (centres undefined) -1.04%
CCS(=O)(=O)NCCc1ccc(OC)c(OC)c1 -17.9%
Cc1cc(C)c2c(n1)nn1c(N3CCN(c4cccc(Cl)c4)CC3)cc(C)nc21 -4.02%
Cn1c(=O)n(C)c2cc(C(=O)Nc3ccc4c(c3)OCO4)ccc21 -11.7%
O=c1ccc2cc(S(=O)(=O)N3CCN(c4ccccc4)CC3)ccc2o1 -12.1%
O=C(CCOc1ccccc1)NCc1ccccc1 14.8%
CC1CCc2c(sc3c2C2=NS(=O)(=O)CCN2C=N3)C1 (centres undefined) 6%
O=C(Nc1ccccc1N1CCCCC1)c1cccc(F)c1 0.18%
Cc1cc(C)nc(N2C(=O)CC(Cc3ccccc3)C2=O)n1 (centres undefined) -9.77%
COC(=O)c1cc(C(=O)OC)cc(N2C(=O)CC(N3CCN(c4ccccc4)CC3)C2=O)c1 (centres undefined) -20%
CC12CCC(C(=O)N3CCN(c4ncccn4)CC3)(c3nc4ccccc4nc31)C2(C)C (centres undefined) -25.6%
O=C(OCC(O)C(O)COC(=O)c1ccccc1)c1ccccc1 (centres undefined) -18.9%
CCOC(=O)CSc1nnc(CNC(=O)c2cccs2)n1-c1cc(OC)ccc1OC 6.52%
CC1=C(C(=O)OC2CCCCC2)C(c2cccnc2)n2ncnc2N1 (centres undefined) -3.82%
COCCCn1c(CCC(=O)O)ccc1-c1ccc(F)cc1 -9.43%
CSc1ccc(S(=O)(=O)Nc2cccc(F)c2)cc1 -8.18%
COCCn1c(CN(Cc2ccccc2)Cc2ccccc2)nc2c1c(=O)n(C)c(=O)n2C 12.3%
CCCC1CC(C)(C(=O)Cn2[nH]c(=O)ccc2=O)OC1=O (centres undefined) 19.6%
Cc1nnc2sc(-c3ccco3)nn12 -19.1%
CN(C)S(=O)(=O)c1ccc(Oc2ccc(S(=O)(=O)N(C)C)cc2)cc1 7.29%
CCCCN(CC)CCCNC(=O)CS(=O)(=O)Cc1nc(-c2cccc(OC)c2)oc1C 4.26%
Cc1cc(C)cc(N(C(C)C(=O)Nc2c(C)n(C)n(-c3ccccc3)c2=O)S(C)(=O)=O)c1 (centres undefined) -10.4%
CCOC(=O)CSc1nnc(-c2ccncc2)o1 -0.95%
CS(=O)(=O)N(CC(=O)N1CCOCC1)c1ccc2c3c(cccc13)CC2 -16.3%
Cc1ccc(SCCN2C(=O)NC(C)(C)C2=O)cc1 4.35%
CCOC(=O)CC1C(=O)NCCN1C(=O)COc1ccc(Br)cc1C (centres undefined) -24.8%
Cc1cc(NC(=O)CN2CCC(O)(c3cccc(F)c3)CC2)no1 -0.42%
C=CCNC(=O)CSc1nc2sc(C)c(C)c2c(=O)[nH]1 -0.815%
COc1ccc(-c2noc(COc3ccc(Cl)c(C)c3)n2)cc1 15.8%
COc1ccccc1-c1cc(C(=O)NCCCn2ccnc2)no1 -4.16%
O=C(COc1ccccc1F)NC1CC1 -9.95%
CC(C(=O)N1CCOCC1)N1c2cccc3cccc(c23)S1(=O)=O (centres undefined) -6.66%
COc1ccc(S(=O)(=O)N2CCOCC2)cc1C(=O)Nc1nc2ccccc2s1 4.62%
COC(=O)Nc1c(C)n(C)n(-c2ccccc2)c1=O -2.62%
CCC(C)n1[nH]c(=O)c2c(C)cc(C)nc21 (centres undefined) 5.71%
COc1ccc(-c2cc3ccc(OCc4nn[nH]n4)cc3oc2=O)cc1 -2.44%
Cc1occc1C(=O)Nc1nnc(C2CCCCC2)s1 0.21%
CCOC(=O)c1c(N)c(C#N)nn1-c1ccccc1C(=O)OC -8.34%
CC(Nc1nc(N2CCCC2)nc2ccccc12)c1ccccc1 (centres undefined) -5.16%
CC(C)Cc1ccc(S(=O)(=O)N2CCN(C(=O)c3ccco3)CC2)cc1 -19.7%
Cc1cc(Cl)c(S(=O)(=O)NCCC(=O)O)cc1OCC(N)=O -0.81%
COC(=O)c1ccc(C2CC(=O)Nc3cc(OC)c(OC)cc32)cc1 (centres undefined) -20.6%
O=C(OCc1ccccc1F)c1ccc2c(c1)OCCO2 6.06%
Cn1c(=O)[nH]c(=O)c2c1nc(N(CCO)Cc1ccccc1)n2Cc1ccccc1Cl -2.48%
CCc1nnc(NC(=O)c2ccc(S(=O)(=O)NC3CCCCC3)cc2)s1 -3.77%
O=C(c1cccnc1NCc1ccccc1)N1CCOCC1 4.48%
COCCCN1C(=O)C(=O)/C(=C(/O)c2ccc3c(c2)CC(C)O3)C1c1cccnc1 (centres undefined) -17.6%
Cc1cccc(C(=O)Nc2ccc(CC(=O)O)cc2)c1 -0.63%
Cc1ccc(-c2noc(-c3ccccc3C(=O)NCC3CCCO3)n2)cc1 (centres undefined) 8.67%
COc1ccccc1C(=O)n1nc(-c2ccccc2)nc1N -5.43%
CCc1ccccc1NC(=O)CSc1nnc([C@@H](NC(=O)OC(C)(C)C)C(C)CC)o1 (some centres undefined) -15.5%
Cc1cc(C(=O)Nc2c(C)n(C)n(-c3ccccc3)c2=O)cs1 -12.7%
O=C(CSc1nc2ccccc2o1)N1CCN(c2ccccc2)CC1 -25.4%
CCN(CC)S(=O)(=O)c1ccc(NC(=O)CN(c2cccc(F)c2)S(C)(=O)=O)cc1 -6.94%
COc1cccc(-c2nc(S(=O)(=O)c3ccccc3)c(N3CCOCC3)o2)c1 7.07%
COCCn1c(C)cc(C(=O)CSc2ncnc3sc4c(c23)CCC4)c1C 2.06%
CCn1c(CNC(=O)c2ccc(OC)c(OC)c2)nnc1SCC(=O)Nc1ccccc1 -11.8%
CCn1c(SCC(=O)Nc2nccs2)nnc1-c1ccncc1 -9.46%
